Assay outcomes (PubChem BioAssay)
T cruzi repl: blocks replication of Trypanosoma cruzi. T. cruzi beta-gal in NIH3T3, luminescence, 90 h. inhibition, % (no concentration beside the values). actives 1.4% (n = 300,000). AID 1885;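 active means mean inhibition across valid replicates above about 55%, limit read from the data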;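 further: signal also drops with host cell toxicity which is not excluded here; 0% = plate median of DMSO wells and 100% = zero luminescence signal; higher percent means less beta-gal luminescence so fewer parasites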
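Material: NIH/3T3 host cells with β-galactosidase reporter T. cruzi; Input: 5,000 host fibroblasts per well; Medium: DMEM, 2% fetal bovine serum; Compound: 50 nL DMSO compound solution per well; Schedule: 3 h host attachment, then at least 90 h co-culture; Detection: luminescent β-galactosidase signal after 60 min lysis.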
HIF act: HIF pathway transcriptional activation; activation, % at 7.5 µM (by protocol); U2OS HRE-luciferase reporter, luminescence; normalized: DMSO 0%, desferrioxamine 100%; actives 0.32% (n = 300,000); AID 1910;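 active means mean activation of at least 10% of the iron chelator positive control signal, with at least half of replicates also reaching 10%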
ARNT TACC3 PPI: disrupts binding between human ARNT and TACC3 | Q9Y6A5 | AlphaScreen His-ARNT PAS-B/GST-TACC3 binding, luminescence; TACC3 fragment carries E629A point mutation | inhibition, % at 9.99 µM | actives 0.66% (n = 390,000) | AID 623870;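 active means mean inhibition of replicates at least 50% and at least half of replicates each reaching 50%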;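 further: 0% = complete ARNT plus TACC3 wells and 100% = ARNT alone without TACC3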
AI-2 QS mod: Vibrio harveyi AI-2 quorum sensing modulation; Vibrio harveyi JMH597 AI-2 luminescence/OD600 ratio, 9 h; stronger effect = lower value; strain lacks LuxN and CqsS sensors; 0 = neutral-control median; activity change, % at 7.5 µM; actives 0.4% (n = 300,000); AID 2094; in the data active means activity change below about -75%, passing the limit was not always enough;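 further: luminescence divided by OD600 gain over 9 h not by final OD600 alone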
Starred values were filed as active, the others as inactive; . = not tested or not shown. A selection: hits, their analogues and other compounds. The true share with any hit is near 2%.

SMILES	T cruzi repl	HIF act	ARNT TACC3 PPI	AI-2 QS mod
C[C@@H]1CCCCO[C@H](CN(C)S(=O)(=O)c2ccccc2)[C@@H](C)CN([C@H](C)CO)C(=O)c2cc(NS(=O)(=O)c3ccccc3)ccc2O1	.	.	-6.5	.
NC(N)=N/N=C/c1ccc(OCc2ccc(Cl)cc2)cc1	60.7*	-1.0	18.7	13.6
Cn1c2c(c(=O)n(C)c1=O)[C@@]1(C(=O)Nc3ccccc31)C(C#N)=C(N)O2	-20.6	0.3	-1.6	-91.8*
Cc1ccc(CN(C(=O)Cc2cccs2)C(C(=O)NC2CCCC2)c2ccncc2)cc1 (centres undefined)	58.6*	-0.1	.	8.0
Cc1ccc(NC(=O)N(Cc2cccnc2)Cc2ccco2)cc1C	67.2*	-0.4	20.7	-3.2
N=C(N)SCc1ccccn1	-36.4	0.2	35.0	3.7
Cc1ccc(S(=O)(=O)N2CC[C@@H]3[C@@H](CO)Nc4ccc(Br)cc4[C@@H]32)cc1	.	.	3.8	.
CC(C)NC(=O)N(C)C[C@@H]1Oc2ncc(C#Cc3ccc(F)cc3)cc2C(=O)N([C@@H](C)CO)C[C@@H]1C	.	.	-9.6	.
O=C(C[C@H]1CC[C@@H]2[C@H](COC[C@H](O)CN2C(=O)c2ccc(F)cc2)O1)N1CCOCC1	.	.	29.4	.
Oc1ccc(N=Nc2ccc3c(c2)OCCO3)c2cccnc12	83.4*	14.3*	22.0	17.1
COC(=O)CN1C(=O)[C@H]2[C@@H](c3ccc(C)o3)N3C(=O)CN(CCO)C(=O)[C@@]3(Cc3ccccc3)[C@H]2C1=O	-7.6	-0.1	-2.2	14.1
CC(C)c1ccc(NS(=O)(=O)c2ccc(Cl)nc2)cc1	12.8	.	-1.8	-92.4*
CCc1ccc(NCc2ccc(OC)c(Cn3ccnc3)c2)cc1	46.8	0.4	24.4	-31.5
Cc1c(Cl)cccc1Nc1nc(NCCO)c2ccccc2n1	56.5*	1.7	29.0	-0.4
O=C(CCN1CCOCC1)NNC(=S)NC(=O)c1ccccc1	-5.7	-0.2	47.6*	41.7
Cc1ccc(O)c(NC2=C(Cl)C(=O)N(Cc3ccccc3)C2=O)c1	58.1*	-0.3	-7.2	-13.7
C[C@@H]1CN([C@@H](C)CO)C(=O)c2cc(NC(=O)Nc3cccc4ccccc34)ccc2O[C@@H](C)CCCCO[C@@H]1CN(C)Cc1ccc2c(c1)OCO2	.	.	1.6	.
NC(N)=N/N=C/c1ccc(OCc2ccccc2)cc1	71.4*	1.6	10.8	14.3
O=C(O)/C=C/C(=O)c1ccc2c(c1)CCc1ccccc1-2	-19.1	2.0	0.2	-89.4*
Cc1ccc(S(=O)(=O)Nc2ccc(O)c3ncccc23)cc1	44.2	1.8	.	2.0
CCN1CCN(C(c2ccc(C(F)(F)F)cc2)c2ccc3cccnc3c2O)CC1 (centres undefined)	40.0	6.2	79.7*	-119.3*
Cc1ccc2sc(N3CCN(C(=O)c4ccc([N+](=O)[O-])o4)CC3)nc2c1C	58.7*	0.0	3.9	22.4
CC(=O)c1c(O)cc(C)n(Nc2nc(C)cc(C)n2)c1=O	-15.8	-0.5	72.5*	48.0
O=C(/C=C(\c1ccc(Cl)cc1)n1cncn1)c1ccc(Cl)cc1	65.5*	-0.1	0.0	19.1
Cc1ccc2oc(C(=O)NCc3ccc4c(c3)OCO4)c(C)c2c1	1.6	-0.7	-13.1	39.1
CCCOc1ccc(OCCOCCN2CCc3ccccc3C2)cc1	71.5*	0.1	4.7	21.4
CC(C)NC(=O)N[C@H]1CC[C@H](CCN)O[C@@H]1CO	.	.	3.6	.
COC(=O)c1c(-c2cccc3ccccc23)csc1NC(=O)Cc1ccc(OC)c(OC)c1	57.3*	0.5	-6.6	5.6
O=[N+]([O-])c1cccnc1N1CCC(c2cc(-c3ccc(Cl)cc3Cl)n[nH]2)CC1	44.2	-0.1	-1.9	19.2
Cc1ccc(/C=C/C(=O)NCc2cccs2)cc1	-15.3	1.8	-7.0	-74.8
